The values below come from article PMC3594472 (Bioorganic & medicinal chemistry letters, 2013).

The target of assay [1] is T1, human M1 (hM1) receptor (Homo sapiens, UniProt P11229).
T1 sequence (P11229 1-460): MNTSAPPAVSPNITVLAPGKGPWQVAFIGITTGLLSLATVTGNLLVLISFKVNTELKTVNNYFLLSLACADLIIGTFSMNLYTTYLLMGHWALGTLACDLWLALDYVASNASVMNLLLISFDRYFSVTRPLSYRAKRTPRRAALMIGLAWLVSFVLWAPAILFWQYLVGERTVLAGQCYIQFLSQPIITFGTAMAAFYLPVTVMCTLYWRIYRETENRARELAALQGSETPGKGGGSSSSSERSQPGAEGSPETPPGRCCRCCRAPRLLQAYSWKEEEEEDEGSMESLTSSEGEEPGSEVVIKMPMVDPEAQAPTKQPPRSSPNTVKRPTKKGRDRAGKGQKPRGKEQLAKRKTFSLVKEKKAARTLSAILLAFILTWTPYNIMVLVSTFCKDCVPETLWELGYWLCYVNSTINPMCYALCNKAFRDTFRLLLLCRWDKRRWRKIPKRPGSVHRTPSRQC
Put plainly: hM1 PAM functional activity. The format is cell-based. The note with it: for hM1 PAM activity (in words): concentrations up to 30 µM. In short, it runs like this: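 Human M1 PAM functional assay. Test compound was run at concentrations up to a top level of 30 µM. Efficacy is expressed as percent of the maximal acetylcholine response. Where hM1 EC50 is listed as >10, the figure given is the percent maximal ACh response with test compound at 30 µM. Values are mean ± standard error of the mean of at least three independent determinations, each performed in triplicate.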

Assay [2] has as its target T1, human M1 (hM1) receptor. The note with it: previously reported value; ref 7b; cited from earlier work.
In assay [3] the test system is all five rat muscarinic acetylcholine receptors. Put plainly: Muscarinic selectivity profiling, rat receptors. The format is cell-based. Particulars: up to the highest concentration tested (30 µM).
For assay [4], the system named is all five human muscarinic acetylcholine receptors. Description: Muscarinic selectivity profiling, human receptors. The assay is classed as cell-based. The note with it: up to the highest concentration tested (30 µM).

Consider `C[Si](C)(C)C1COC2(C1)C(=O)N(Cc1ccc(Br)cc1)c1ccccc12` (stereo not drawn) [Compound 16], for which the “hM1 PAM activity (in words)” value in assay [1] is “inactive”.
On the same count and under the same terms, to `CN1CCCC12C(=O)N(Cc1ccc(Br)cc1)c1ccccc12` (stereo not drawn) [Compound 14] belongs “inactive”.
Turning to `Cn1cc(-c2ccc(CN3C(=O)C(=O)c4ccccc43)c(F)c2)cn1` [ML137], the “%AChmax” value in assay [2] is recorded as 65%.
Turning to `O=C1N(Cc2ccc(Br)cc2)c2ccccc2C12CCCO2` (stereo not drawn) [Compound 17], the “hM1 PAM activity (in words)” value in assay [1] is “inactive”.
As a reminder, the pEC50 is the EC50 on a negative log10 scale, so that one unit is a factor of ten. Low values mean a large EC50, high ones a small EC50. Take `CN1CCC2(C1)C(=O)N(Cc1ccc(-c3cnn(C)c3)cc1F)c1ccccc12` (stereo not drawn) [Compound 18d]: the “selectivity across rat muscarinic receptors (M1-M5)” value in assay [3] is “completely selective for the M1 receptors”. Besides, in assay [4], the “selectivity across human muscarinic receptors (M1-M5)” value is reported as “completely selective for the M1 receptors”. In assay [1] (Table 1, hM1 PAM, mean ± SEM), this compound had a pEC50 of 5.49 ± 0.10.
On to `Cn1cc(-c2ccc(CN3C(=O)C4(OCCO4)c4ccccc43)c(F)c2)cn1` [Compound 3], for which the “selectivity across rat muscarinic receptors (M1-M5)” value in assay [3] is “completely selective for the M1 receptors”. Moreover, the “selectivity across human muscarinic receptors (M1-M5)” value in assay [4] is listed as “completely selective for the M1 receptors”.
On to `Cc1nn(C)c(C)c1-c1ccc(CN2C(=O)C3(CCN(C4CCCC4)C3)c3ccccc32)c(F)c1` (stereo not drawn) [Compound 20d], for which the “hM1 PAM activity (in words)” value in assay [1] is “inactive”.
As for `Cc1c(-c2ccc(CN3C(=O)C4(CCN(C5CCCC5)C4)c4ccccc43)c(F)c2)cnn1C` (stereo not drawn) [Compound 20c], in assay [1], the “hM1 PAM activity (in words)” value is listed as “eliminated PAM activity”.
Still for that read-out and setting: the value for `Cn1cc(-c2ccc(CN3C(=O)C4(CCNC4)c4ccccc43)c(F)c2)cn1` (stereo not drawn) [Compound 18e] was “lacked any PAM activity”; that for `Cn1cc(-c2ccc(CN3C(=O)C4(CCN(c5ccccc5)C4)c4ccccc43)c(F)c2)cn1` (stereo not drawn) [Compound 19s] was “inactive”; that for `Cn1cc(-c2ccc(CN3C(=O)C4(CCN(c5ncccn5)C4)c4ccccc43)c(F)c2)cn1` (stereo not drawn) [Compound 19t] was “low micro-molar activity”.
Same read-out and setting: the value for `O=C1N(Cc2ccc(Br)cc2)c2ccccc2C12CCCN2` (stereo not drawn) [Compound 13] was “inactive”.
